Laboratory results taken from ChEMBL document CHEMBL1811823, “Quinazolinone linked pyrrolo[2,1-c][1,4]benzodiazepine (PBD) conjugates: Design, synthesis and biological evaluation as potential anticancer agents” (2010).
Calls of active or inactive are those of the source. The calls are words filed in the database; no cut-off is given here.

Tests used:
BT-549 = assay: Growth inhibition of human BT549 cells by NCI anti-cancer screening method; format: functional
SN12C = assay: Growth inhibition of human SN12C cells by NCI anti-cancer screening method; format: functional
A-375 [1] = assay: Increase in p21 mRNA expression in human A375 cells at 4 uM after 24 hrs by RT-PCR; format: functional, cell-based
How it was run: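 RT-PCR on RNA from A375 cells treated 24 h at 4 µM, using Bcl-2- or p21-specific primers with GAPDH as internal control. Products were visualized on 1% agarose gels stained with ethidium bromide. Untreated and DMSO-treated cells served as controls.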

UACC-62 = assay: Growth inhibition of human UACC62 cells by NCI anti-cancer screening method; format: functional
OVCAR-8 = assay: Growth inhibition of human OVCAR8 cells by NCI anti-cancer screening method; format: functional
HT-29 = assay: Growth inhibition of human HT-29 cells by NCI anti-cancer screening method; format: functional
NCI-H460 = assay: Growth inhibition of human NCI-H460 cells by NCI anti-cancer screening method; format: functional
MDA-MB-435 = assay: Growth inhibition of human MDA-MB-435 cells by NCI anti-cancer screening method; format: functional
NCI-H23 = assay: Growth inhibition of human NCI-H23 cells by NCI anti-cancer screening method; format: functional
MDA-MB-468 = assay: Growth inhibition of human MDA-MB-468 cells by NCI anti-cancer screening method; format: functional
KM12 = assay: Growth inhibition of human KM12 cells by NCI anti-cancer screening method; format: functional
SNB-19 = assay: Growth inhibition of human SNB19 cells by NCI anti-cancer screening method; format: functional
MCF7 = assay: Growth inhibition of human MCF7 cells by NCI anti-cancer screening method; format: functional
NCI [2] = assay: Growth inhibition of human RXF393 cells by NCI anti-cancer screening method; format: functional
NCI [3] = assay: Growth inhibition of human Hs 578T cells by NCI anti-cancer screening method; format: functional
M14 = assay: Growth inhibition of human M14 cells by NCI anti-cancer screening method; format: functional
A-375 [4] = assay: Inhibition of NF-kappaB signaling in human A375 cells at 4 uM after 24 hrs by Western blot; format: cell-based
How it was run: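 A375 cells (DMEM, 10% FCS, 37 °C, 5% CO2) were treated at 4 µM for 24 h. Lysates were loaded at 30 µg protein/lane on 12% SDS-PAGE and transferred to PVDF. Membranes were blocked 2 h in TBST, incubated with primary antibody overnight at 4 °C (p53 1:100, p27 1:500, NF-κB p65 1:500), then HRP secondary 1 h, with chemiluminescent detection. β-actin was the loading control; untreated and DMSO controls were run.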

SK-MEL-28 = assay: Growth inhibition of human SK-MEL-28 cells by NCI anti-cancer screening method; format: functional
MOLT-4 = assay: Growth inhibition of human MOLT4 cells by NCI anti-cancer screening method; format: functional
NCI-H226 = assay: Growth inhibition of human NCI-H226 cells by NCI anti-cancer screening method; format: functional
SW-620 = assay: Growth inhibition of human SW620 cells by NCI anti-cancer screening method; format: functional
SK-MEL-2 = assay: Growth inhibition of human SK-MEL-2 cells by NCI anti-cancer screening method; format: functional
COLO 205 = assay: Growth inhibition of human COLO205 cells by NCI anti-cancer screening method; format: functional
MDA-MB-231 = assay: Growth inhibition of human MDA-MB-231 cells by NCI anti-cancer screening method; format: functional
NCI-H522 = assay: Growth inhibition of human NCI-H522 cells by NCI anti-cancer screening method; format: functional
TK-10 = assay: Growth inhibition of human TK10 cells by NCI anti-cancer screening method; format: functional
CCRF-CEM = assay: Growth inhibition of human CCRF-CEM cells by NCI anti-cancer screening method; format: functional
K562 = assay: Growth inhibition of human K562 cells by NCI anti-cancer screening method; format: functional
Malme-3M = assay: Growth inhibition of human MALME-3M cells by NCI anti-cancer screening method; format: functional
A-375 [5] = assay: Decrease in CDK2 protein expression in human A375 cells at 4 uM after 24 hrs by Western blot; format: functional, cell-based
How it was run: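 A375 cells treated at 4 µM for 24 h, lysed, protein quantified by Bradford. 30 µg/lane run on 12% SDS-PAGE and transferred to PVDF. Blocked 2 h in TBST with 5% blocker. Probed with rabbit polyclonal CDK2 antibody (1:500) overnight at 4 °C, then HRP secondary (1:2000) 1 h. Chemiluminescent detection; β-tubulin loading control; untreated and DMSO controls.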

A549 = assay: Growth inhibition of human A549 cells by NCI anti-cancer screening method; format: functional
SK-MEL-5 = assay: Growth inhibition of human SK-MEL-5 cells by NCI anti-cancer screening method; format: functional
T47D = assay: Growth inhibition of human T47D cells by NCI anti-cancer screening method; format: functional
SF-539 = assay: Growth inhibition of human SF539 cells by NCI anti-cancer screening method; format: functional
HCT-15 = assay: Growth inhibition of human HCT15 cells by NCI anti-cancer screening method; format: functional
HL-60 = assay: Growth inhibition of human HL-60(TB) cells by NCI anti-cancer screening method; format: functional
How it was run: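 Cells grown in RPMI 1640 with 10% FBS and 2 mM L-glutamine were plated at a density set by doubling time. They were held 24 h at 37 °C in 5% CO2 before drug was added, then exposed continuously for 48 h. Cells were fixed with cold TCA (10% final) for 60 min at 4 °C and stained with 0.4% SRB. Bound dye was eluted in 10 mM Tris base and read at 540 nm. Percent growth was taken versus control wells.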

HCT-116 = assay: Growth inhibition of human HCT116 cells by NCI anti-cancer screening method; format: functional

## COc1cc2c(cc1OCCCCCOc1ccc(-n3c(C)nc4ccccc4c3=O)cc1)N=C[C@@H]1CCCN1C2=O
BT-549
  GI50: 0.11 µM
SN12C
  GI50: 0.24 µM
A-375 [1]
  Activity: Active
UACC-62
  GI50: 0.16 µM
OVCAR-8
  GI50: 0.34 µM
HT-29
  GI50: 0.26 µM
NCI-H460
  GI50: 0.2 µM
MDA-MB-435
  GI50: 0.16 µM
NCI-H23
  GI50: 0.23 µM
MDA-MB-468
  GI50: 0.16 µM
KM12
  GI50: 0.17 µM
SNB-19
  GI50: 0.28 µM
MCF7
  GI50: 0.17 µM
NCI [2]
  GI50: 0.21 µM
NCI [3]
  GI50: 0.16 µM
M14
  GI50: 0.17 µM
A-375 [4]
  inhibition: Active
SK-MEL-28
  GI50: 0.2 µM
MOLT-4
  GI50: 0.19 µM
NCI-H226
  GI50: 0.16 µM
SW-620
  GI50: 0.16 µM
SK-MEL-2
  GI50: 0.42 µM
COLO 205
  GI50: 0.18 µM
MDA-MB-231
  GI50: 0.17 µM
NCI-H522
  GI50: 0.12 µM
TK-10
  GI50: 0.31 µM
CCRF-CEM
  GI50: 0.16 µM
K562
  GI50: 0.06 µM
Malme-3M
  GI50: 0.23 µM
A-375 [5]
  Activity: Active
A549
  GI50: 0.23 µM
SK-MEL-5
  GI50: 0.16 µM
T47D
  GI50: 0.17 µM
SF-539
  GI50: 0.22 µM
HCT-15
  GI50: 1.09 µM
HL-60
  GI50: 0.18 µM
HCT-116
  GI50: 0.15 µM
